Experimental data taken from article PMC3115441 (Chemical biology & drug design, 2011).

Legend:
MES-induced seizures [1] = conditions: literature statement, no reference given; cited from earlier work
[2] = system: PCP site of the NMDA receptor complex; conditions: ref [39], [40]; cited from earlier work
[3] = system: Metrazol-induced clonic seizures; experiment: Subcutaneous Metrazol seizure threshold test; assay type: in vivo, mice; conditions: for scMET (30) N/F, animals active over tested: 30 mg/kg; for scMET (100) N/F, animals active over tested: 100 mg/kg
mice = experiment: Acute toxicity, minimal motor impairment; assay type: in vivo; conditions: for TOX (30) N/F, animals toxic over tested: 30 mg/kg
Dopamine 2 (D2) = Dopamine 2 (D2) (Homo sapiens, UniProt P14416); experiment: NIMH-PDSP radioligand binding, D2; conditions: read-out: D2 binding affinity; Human Cloned, hot ligand N-Methylspiperone
Serotonin 2A (5-HT2A) = Serotonin 2A (5-HT2A) (Homo sapiens, UniProt P28223); experiment: NIMH-PDSP radioligand binding, 5-HT2A; conditions: read-out: 5HT2A binding affinity; Human Cloned, hot ligand Ketanserin
Sigma1 = Sigma1 (Rattus norvegicus, UniProt Q9R0C9); experiment: NIMH-PDSP radioligand binding, Sigma-1; conditions: read-out: Sigma 1 binding affinity; Rat Brain, hot ligand Pentazocine(+)
[4] = target: Norepinephrine Transporter (NET) (Homo sapiens, UniProt P23975); experiment: NIMH-PDSP radioligand binding, NET; conditions: read-out: NET binding affinity; Human Cloned, hot ligand Nisoxetine
[5] = system: PCP site of the NMDA receptor complex; experiment: [3H]; assay type: binding, rat
Procedure, shortened: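 Washed rat forebrain homogenate (30 ug/mL protein) in 10 mM HEPES, pH 7.4, with 1 nM (+)-[3H]MK-801, 100 uM glutamate, 30 uM glycine and varied competitor concentrations. Nonspecific binding was set with 30 uM (+)-MK-801. Incubation ran 2 h at room temperature, then vacuum filtration onto GF/B filters, three buffer washes and scintillation counting.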

MES-induced seizures [6] = experiment: Maximal electroshock; assay type: in vivo, mice; conditions: for MES (30) N/F, animals active over tested: 30 mg/kg i.p.; for MES (100) N/F, animals active over tested: 100 mg/kg i.p.
Procedure, shortened: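 Mice received test compound i.p. at 30, 100 or 300 mg/kg in 0.01 ml/g and were tested at various intervals after dosing. Corneal electrodes primed with 0.5% tetracaine HCl electrolyte delivered 60 Hz alternating current, 50 mA, for 0.2 s. An animal counted as protected when the hindlimb tonic extensor component was abolished. Results are scored as animals protected over tested.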

6HZ = 6HZ test; assay type: in vivo; conditions: 50 mg/kg, 0.5 h
MES-induced seizures [7] = experiment: Anticonvulsant protection test in rats; assay type: in vivo; conditions: 30 mg/kg
Procedure, shortened: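 Rats were dosed orally at 30 mg/kg in 0.04 ml/10 g. Corneal electrodes primed with 0.5% tetracaine HCl electrolyte delivered 60 Hz alternating current, 150 mA, for 0.2 s. Protection meant abolition of the hindlimb tonic extensor component of the seizure.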

Dopamine 1 (D1) = Dopamine 1 (D1) (Homo sapiens, UniProt P21728); experiment: NIMH-PDSP radioligand binding, D1; conditions: read-out: D1 binding affinity; Human Cloned, hot ligand SCH23390
[8] = target: Serotonin Transporter (SERT) (Homo sapiens, UniProt P31645); experiment: NIMH-PDSP radioligand binding, SERT; conditions: read-out: SERT binding affinity; Human Cloned, hot ligand Citalopram
rats = experiment: Acute toxicity, minimal motor impairment in rats; assay type: in vivo; conditions: 30 mg/kg
Sigma2 = target: T1, Sigma2 (Rattus norvegicus, UniProt Q5U3Y7); experiment: NIMH-PDSP radioligand binding, Sigma-2; conditions: read-out: Sigma 2 binding affinity; Rat C12, hot ligand DTG
T1 sequence (Q5U3Y7 1-176): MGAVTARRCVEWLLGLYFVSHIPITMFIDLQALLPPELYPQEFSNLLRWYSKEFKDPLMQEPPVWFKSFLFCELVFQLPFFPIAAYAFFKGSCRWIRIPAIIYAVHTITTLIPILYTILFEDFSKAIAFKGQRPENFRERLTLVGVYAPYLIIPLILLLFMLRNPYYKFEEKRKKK

[9] = target: μ- opioid receptors (MOR) (Homo sapiens, UniProt P35372); experiment: NIMH-PDSP radioligand binding, MOR; conditions: read-out: MOR binding affinity; Human Cloned, hot ligand DAMGO
[10] = target: κ- opioid receptors (KOR) (Rattus norvegicus, UniProt P34975); experiment: NIMH-PDSP radioligand binding, KOR; conditions: read-out: KOR binding affinity; Rat Cloned, hot ligand U69593
[11] = target: Dopamine Transporter (DAT) (Homo sapiens, UniProt Q01959); experiment: NIMH-PDSP radioligand binding, DAT; conditions: read-out: DAT binding affinity; Human Cloned, hot ligand WIN35428
Sequence of Dopamine Transporter (DAT) (Q01959 whole entry): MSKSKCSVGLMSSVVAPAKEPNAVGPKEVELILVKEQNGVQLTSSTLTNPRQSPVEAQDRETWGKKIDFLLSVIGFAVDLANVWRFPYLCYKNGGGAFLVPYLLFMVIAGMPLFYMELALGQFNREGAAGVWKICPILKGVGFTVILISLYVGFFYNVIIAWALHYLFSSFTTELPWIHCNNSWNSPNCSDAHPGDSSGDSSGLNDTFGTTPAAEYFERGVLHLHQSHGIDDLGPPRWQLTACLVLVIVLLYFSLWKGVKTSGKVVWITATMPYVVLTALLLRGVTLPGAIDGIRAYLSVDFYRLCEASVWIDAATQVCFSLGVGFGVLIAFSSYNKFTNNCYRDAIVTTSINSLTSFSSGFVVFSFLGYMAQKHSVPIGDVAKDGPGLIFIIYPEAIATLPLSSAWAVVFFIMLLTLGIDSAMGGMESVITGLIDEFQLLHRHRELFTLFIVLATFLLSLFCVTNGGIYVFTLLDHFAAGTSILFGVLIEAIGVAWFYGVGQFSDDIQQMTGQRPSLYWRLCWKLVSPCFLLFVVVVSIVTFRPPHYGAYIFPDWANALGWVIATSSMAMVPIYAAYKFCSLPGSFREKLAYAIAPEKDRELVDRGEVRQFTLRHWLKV

Sequence of Serotonin 2A (5-HT2A) (P28223 whole entry): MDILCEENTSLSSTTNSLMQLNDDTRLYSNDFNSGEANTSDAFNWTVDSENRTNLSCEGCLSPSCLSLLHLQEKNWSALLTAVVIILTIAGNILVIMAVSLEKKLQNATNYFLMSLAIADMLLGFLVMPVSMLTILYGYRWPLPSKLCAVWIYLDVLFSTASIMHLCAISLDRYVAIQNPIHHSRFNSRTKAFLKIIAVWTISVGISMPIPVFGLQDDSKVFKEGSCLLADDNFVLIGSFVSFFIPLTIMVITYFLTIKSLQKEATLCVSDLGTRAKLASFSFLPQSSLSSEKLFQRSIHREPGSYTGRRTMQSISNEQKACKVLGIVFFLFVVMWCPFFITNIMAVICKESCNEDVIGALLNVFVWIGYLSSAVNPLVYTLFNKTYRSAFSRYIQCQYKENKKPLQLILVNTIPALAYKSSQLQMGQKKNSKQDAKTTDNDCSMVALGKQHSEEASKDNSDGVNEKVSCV
Sequence of κ- opioid receptors (KOR) (P34975 whole entry): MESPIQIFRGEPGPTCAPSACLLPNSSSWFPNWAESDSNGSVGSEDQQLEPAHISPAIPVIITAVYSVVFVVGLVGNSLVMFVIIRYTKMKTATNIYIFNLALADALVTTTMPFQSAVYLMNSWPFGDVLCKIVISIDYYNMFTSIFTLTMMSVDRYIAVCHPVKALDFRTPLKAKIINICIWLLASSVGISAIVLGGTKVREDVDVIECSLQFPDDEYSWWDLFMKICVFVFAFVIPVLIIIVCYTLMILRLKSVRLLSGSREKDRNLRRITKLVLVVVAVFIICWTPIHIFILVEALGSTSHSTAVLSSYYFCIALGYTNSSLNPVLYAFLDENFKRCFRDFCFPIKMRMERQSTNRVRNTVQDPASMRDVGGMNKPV
Sequence of Sigma1 (Q9R0C9 whole entry): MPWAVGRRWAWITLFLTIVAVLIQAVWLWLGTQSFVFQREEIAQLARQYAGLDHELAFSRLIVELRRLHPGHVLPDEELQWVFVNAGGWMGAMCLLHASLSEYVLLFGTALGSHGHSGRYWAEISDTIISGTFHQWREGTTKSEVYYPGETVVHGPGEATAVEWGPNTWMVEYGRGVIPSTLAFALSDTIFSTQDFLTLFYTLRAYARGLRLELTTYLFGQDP
Sequence of Serotonin Transporter (SERT) (P31645 whole entry): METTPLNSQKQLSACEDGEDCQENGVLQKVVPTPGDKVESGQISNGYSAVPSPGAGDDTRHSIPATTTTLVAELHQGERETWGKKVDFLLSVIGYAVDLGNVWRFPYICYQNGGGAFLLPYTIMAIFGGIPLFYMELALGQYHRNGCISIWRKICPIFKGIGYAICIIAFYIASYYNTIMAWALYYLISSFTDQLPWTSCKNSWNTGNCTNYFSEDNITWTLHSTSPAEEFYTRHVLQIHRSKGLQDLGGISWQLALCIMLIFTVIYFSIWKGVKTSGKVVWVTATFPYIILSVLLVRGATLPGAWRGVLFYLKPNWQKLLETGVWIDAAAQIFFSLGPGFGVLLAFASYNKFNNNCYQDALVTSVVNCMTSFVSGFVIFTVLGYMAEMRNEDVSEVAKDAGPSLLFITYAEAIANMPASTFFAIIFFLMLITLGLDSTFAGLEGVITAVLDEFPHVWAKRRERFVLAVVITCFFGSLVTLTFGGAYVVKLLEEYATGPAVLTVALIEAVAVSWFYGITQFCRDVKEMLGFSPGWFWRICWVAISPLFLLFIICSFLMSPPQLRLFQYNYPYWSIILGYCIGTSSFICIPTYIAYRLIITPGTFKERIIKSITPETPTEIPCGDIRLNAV
Sequence of Dopamine 1 (D1) (P21728 whole entry): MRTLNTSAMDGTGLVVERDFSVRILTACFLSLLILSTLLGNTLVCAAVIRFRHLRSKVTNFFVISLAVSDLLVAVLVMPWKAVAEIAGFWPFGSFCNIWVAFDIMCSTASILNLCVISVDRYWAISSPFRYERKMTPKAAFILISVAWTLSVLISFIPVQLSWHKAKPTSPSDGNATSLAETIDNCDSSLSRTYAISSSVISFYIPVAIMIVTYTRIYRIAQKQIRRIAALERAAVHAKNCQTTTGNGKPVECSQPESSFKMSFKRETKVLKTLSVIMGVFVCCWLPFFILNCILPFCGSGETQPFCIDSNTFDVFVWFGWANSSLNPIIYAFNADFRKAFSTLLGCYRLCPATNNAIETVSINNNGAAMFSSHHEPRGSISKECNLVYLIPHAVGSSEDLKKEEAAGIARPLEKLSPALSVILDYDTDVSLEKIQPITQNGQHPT
Sequence of μ- opioid receptors (MOR) (P35372 whole entry): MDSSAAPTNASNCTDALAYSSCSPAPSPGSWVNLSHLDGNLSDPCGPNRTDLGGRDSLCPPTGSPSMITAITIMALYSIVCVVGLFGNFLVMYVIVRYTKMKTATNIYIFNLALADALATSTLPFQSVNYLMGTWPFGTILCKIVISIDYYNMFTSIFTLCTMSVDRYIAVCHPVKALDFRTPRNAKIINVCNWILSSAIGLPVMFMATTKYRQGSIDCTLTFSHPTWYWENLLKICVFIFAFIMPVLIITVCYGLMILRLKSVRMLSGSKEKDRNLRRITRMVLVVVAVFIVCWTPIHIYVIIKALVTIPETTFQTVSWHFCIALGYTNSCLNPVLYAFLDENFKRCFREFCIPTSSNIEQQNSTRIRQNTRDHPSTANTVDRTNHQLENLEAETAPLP
Sequence of Norepinephrine Transporter (NET) (P23975 whole entry): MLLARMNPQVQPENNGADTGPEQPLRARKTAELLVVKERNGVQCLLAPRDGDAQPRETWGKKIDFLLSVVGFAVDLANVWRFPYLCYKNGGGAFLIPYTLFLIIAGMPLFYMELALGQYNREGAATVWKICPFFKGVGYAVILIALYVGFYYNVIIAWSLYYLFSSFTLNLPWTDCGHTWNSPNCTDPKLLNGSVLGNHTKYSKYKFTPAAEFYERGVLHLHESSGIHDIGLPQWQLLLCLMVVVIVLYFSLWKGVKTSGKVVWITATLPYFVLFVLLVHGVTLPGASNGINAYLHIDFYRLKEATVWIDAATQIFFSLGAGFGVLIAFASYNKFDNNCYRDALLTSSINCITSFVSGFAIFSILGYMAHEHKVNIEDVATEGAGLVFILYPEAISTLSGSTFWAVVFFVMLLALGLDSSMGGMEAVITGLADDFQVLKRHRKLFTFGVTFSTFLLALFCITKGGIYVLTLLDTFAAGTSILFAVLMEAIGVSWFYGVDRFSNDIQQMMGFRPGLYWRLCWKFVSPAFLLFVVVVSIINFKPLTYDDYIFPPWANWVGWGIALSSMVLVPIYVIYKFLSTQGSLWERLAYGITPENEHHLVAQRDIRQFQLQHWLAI
Sequence of Dopamine 2 (D2) (P14416 whole entry): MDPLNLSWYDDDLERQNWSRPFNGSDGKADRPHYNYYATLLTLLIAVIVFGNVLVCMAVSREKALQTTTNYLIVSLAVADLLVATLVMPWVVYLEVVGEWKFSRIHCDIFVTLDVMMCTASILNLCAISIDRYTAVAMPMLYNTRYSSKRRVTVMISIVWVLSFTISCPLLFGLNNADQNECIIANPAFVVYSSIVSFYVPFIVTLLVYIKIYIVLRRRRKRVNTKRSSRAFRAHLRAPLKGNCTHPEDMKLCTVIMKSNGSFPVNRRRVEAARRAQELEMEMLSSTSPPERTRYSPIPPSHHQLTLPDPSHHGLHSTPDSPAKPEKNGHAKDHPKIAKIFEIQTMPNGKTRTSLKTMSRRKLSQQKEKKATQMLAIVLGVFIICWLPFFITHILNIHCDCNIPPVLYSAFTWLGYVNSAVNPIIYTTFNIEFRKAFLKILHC

## COc1ccc2c(c1)[C@]13CCCC[C@@H]1[C@H](C2)N(C)CC3 [DXM, dextromethorphan]
MES-induced seizures [1]
  neuroprotective activity in the MES test (in words): neuroprotective activity in the MES test
[2]
  activity / affinity at NMDA (in words): low activity at NMDA

## Fc1ccc(C2(NCCN3CCCCC3)CC3CCC2C3)cc1 (stereo not shown) [Compound 5b]
[3]; 0.5 h
  scMET (30) N/F, animals active over tested: 0/1 0/1
  scMET (100) N/F, animals active over tested: 0/1 0/1
[3]; 4.0 h
  scMET (30) N/F, animals active over tested: 0/1 0/1
  scMET (100) N/F, animals active over tested: 0/1 0/1
mice; 50 mg/kg, 0.25 h
  TOX comments: Clonic seizures
mice; 100 mg/kg, 0.5 h
  TOX comments: Clonic seizures
mice; 300 mg/kg, 0.5 h
  TOX comments: Death
mice; rotorod, 0.5 h
  TOX (30) N/F, animals toxic over tested: 0/4
mice; rotorod, 4.0 h
  TOX (30) N/F, animals toxic over tested: 0/2
mice; rotorod, 65 mg/kg, 0.5 h
  TOX (65) N/F, animals toxic over tested: 2/4
mice; rotorod, 100 mg/kg, 0.5 h
  TOX (100) N/F, animals toxic over tested: 3/8
mice; rotorod, 100 mg/kg, 4.0 h
  TOX (100) N/F, animals toxic over tested: 0/4
mice; rotorod, 300 mg/kg, 0.5 h
  TOX (300) N/F, animals toxic over tested: 4/4 /
Dopamine 2 (D2)
  Ki: > 10 µM
Serotonin 2A (5-HT2A)
  Ki: 8.82 µM
Sigma1
  Ki: > 10 µM
[4]
  Ki: > 10 µM
[5]
  affinity for NMDA (in words): did not exhibit significant affinity
MES-induced seizures [6]; 0.5 h
  MES (30) N/F, animals active over tested: 0/1 0/1
  MES (100) N/F, animals active over tested: 2/3
MES-induced seizures [6]; 4.0 h
  MES (30) N/F, animals active over tested: 0/1 0/1
  MES (100) N/F, animals active over tested: 0/3
MES-induced seizures [6]; mouse, in vivo
  MES neuroprotective activity (in words): displayed MES neuroprotective activity
6HZ
  6HZ (50), animals active over tested: 0/4
MES-induced seizures [7]
  protection in rats (in words): did not display any protection
Dopamine 1 (D1)
  Ki: > 10 µM
[8]
  Ki: > 10 µM
rats
  toxicity in rats (in words): did not display any protection or toxicity
Sigma2
  Ki: > 10 µM
[9]
  Ki: > 10 µM
[10]
  Ki: 3.55 µM
[11]
  Ki: 1230 nM
